Measured values reported in ChEMBL document CHEMBL3351242, “Tetrahydroxanthene-1,3(2H)-dione derivatives from Uvaria valderramensis” (2014).
In brackets after ≈: the same amount, converted by molar mass. Activity calls are given as the source filed them. The calls are words filed in the database; no cut-off is given here.

Key:
Type in all cases: functional
[1] = system: Mycobacterium tuberculosis; test: Antitubercular activity against Mycobacterium tuberculosis H37Rv by MABA assay
Procedure, shortened: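 Microplate Alamar Blue assay on the H37Rv strain, with rifampin, isoniazid and streptomycin as positive drug controls; values reported as MIC in μg/mL.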

HUVEC = test: Cytotoxicity against HUVEC; conditions: Homo sapiens
Procedure, shortened: (§1)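 Growth inhibition measured colorimetrically with CellTiter-Blue and MTT read-outs, with imatinib as reference drug; values reported as GI50 in μg/mL.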

K562 = test: Cytotoxicity against human K562 cells; procedure, shortened: as §1
HeLa = test: Cytotoxicity against human HeLa cells; procedure, shortened: as §1

Row | Structure (SMILES) | MIC [1] | GI50 (HUVEC) [µg/mL] | GI50 (K562) [µg/mL] | CC50 (HeLa) [µg/mL]
1 | COc1ccc2c(c1)C[C@]1(OC)C(=O)/C(=C(O)/C=C/c3ccccc3)C(=O)C[C@@]1(OC)O2 | 10 µg/mL (≈ 22.9 µM) |  |  | 
2 | CC(=O)O[C@@H]1C(=O)C=COC=C1COC(=O)c1ccccc1 | 32 µg/mL (≈ 106 µM) | 5.4 (≈ 17.9 µM) | 1.4 (≈ 4.63 µM) | 
3 | COc1ccc2c(c1)C[C@]1(O)C(=O)/C(=C(O)/C=C/c3ccccc3)C(=O)C[C@@]1(OC)O2 (relative stereo) | inactive |  |  | 
4 | COc1ccc(C[C@H]2c3cc(O)c(OC)cc3CCN2C)cc1O [(S)-RETICULINE] | 32 µg/mL (≈ 97.1 µM) |  |  | 
5 | COc1cccc2c1C(=O)c1c(O)c3c(c(O)c1C2=O)C[C@@](O)(C(=O)CO)C[C@@H]3O[C@H]1C[C@H](N)[C@H](O)[C@H](C)O1 [DOXORUBICIN] |  | 0.1 (≈ 0.184 µM) | 1 (≈ 1.84 µM) | 2 (≈ 3.68 µM)
6 | Cc1ccc(NC(=O)c2ccc(CN3CCN(C)CC3)cc2)cc1Nc1nccc(-c2cccnc2)n1 [IMATINIB] |  | > 10 | 0.1 (≈ 0.203 µM) | > 10
7 | NNC(=O)c1ccncc1 [ISONIAZID] | 0.63 µg/mL (≈ 4.59 µM) |  |  | 
8 | CO[C@H]1/C=C/O[C@@]2(C)Oc3c(C)c(O)c4c(O)c(c(/C=N/N5CCN(C)CC5)c(O)c4c3C2=O)NC(=O)/C(C)=C\C=C\[C@H](C)[C@H](O)[C@@H](C)[C@@H](O)[C@@H](C)[C@H](OC(C)=O)[C@@H]1C [RIFAMPIN] | 0.15 µg/mL (≈ 0.182 µM) |  |  | 
9 | CN[C@@H]1[C@H](O[C@H]2[C@H](O[C@H]3[C@H](O)[C@@H](O)[C@H](N=C(N)N)[C@@H](O)[C@@H]3N=C(N)N)O[C@@H](C)[C@]2(O)C=O)O[C@@H](CO)[C@H](O)[C@H]1O [STREPTOMYCIN] | 0.83 µg/mL (≈ 1.43 µM) |  |  | 
